The results in this text go back to ChEMBL document CHEMBL1777717, “Potent and selective oxindole-based vasopressin 1b receptor antagonists with improved pharmacokinetic properties” (Bioorg Med Chem Lett, 2011).

The nature of data set [1]: Clearance in rat plasma at 2 mg/kg, iv. In kind it is ADME, organism-based. Details: dose 2 mg/kg, route intravenous.
The next data set deals with T1, Vasopressin V1b receptor (Homo sapiens, UniProt P47901).
T1 sequence (P47901 whole entry): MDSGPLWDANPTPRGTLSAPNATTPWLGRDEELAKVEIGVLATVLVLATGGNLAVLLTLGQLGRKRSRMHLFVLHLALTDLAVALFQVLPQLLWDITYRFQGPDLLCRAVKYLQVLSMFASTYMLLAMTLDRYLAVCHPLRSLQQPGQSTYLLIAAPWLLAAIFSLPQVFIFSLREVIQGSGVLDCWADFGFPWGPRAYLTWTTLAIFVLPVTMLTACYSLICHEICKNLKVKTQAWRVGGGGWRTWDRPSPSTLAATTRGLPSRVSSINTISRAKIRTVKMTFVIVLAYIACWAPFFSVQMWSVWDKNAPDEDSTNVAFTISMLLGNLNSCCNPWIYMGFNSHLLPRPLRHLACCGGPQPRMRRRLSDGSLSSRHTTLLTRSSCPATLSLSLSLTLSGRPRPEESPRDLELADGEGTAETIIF
The data set can be described thus: Displacement of [3H]AVP from human vasopressin V1b receptor expressed in CHO cells by scintillation counting. Type of data set: cell-based.

The nature of data set [2]: Intrinsic clearance in rat liver microsomes measured up to 40 mins by HPLC-MS method. Type of data set: ADME, Microsome. A digest of the protocol: (§1)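 Intrinsic clearance determined by liver microsome incubation using a previously published procedure, reported in µL/min/mg; each value is the mean of at least two experiments.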
(In general: Liver microsomes are a subcellular fraction often used to study metabolism.)

Data set [3] in a line: Volume of distribution at steady state in rat at 2 mg/kg, iv. Details: dose 2 mg/kg, route intravenous. The following applies: in vivo, read-out: Vdss. In kind it is ADME, organism-based.
A further data set concerns the target Vasopressin V1a receptor (Homo sapiens, UniProt P37288). As to the kind of experiment: Displacement of [3H]AVP from human vasopressin V1a receptor expressed in CHO cells by scintillation counting. In kind it is cell-based. A digest of the protocol:
(§2)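 Ki from radioligand displacement at the human receptor, run per a previously published protocol; each value is the mean of at least two experiments.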

Another data set concerns Rattus norvegicus. As to the kind of experiment: Antidepressant activity in rat at 3 mg/kg, ip by forced swimming test. In kind it is functional, organism-based. More on the design: dose 3 mg/kg.
Another data set has as its target Vasopressin V2 receptor (Homo sapiens, UniProt P30518). As to the kind of experiment: Displacement of [3H]AVP from human vasopressin V2 receptor expressed in CHO cells by scintillation counting. Type of data set: cell-based. The essentials: as §2
Data set [4] in a line: Oral bioavailability in rat plasma at 10 mg/kg. In kind it is ADME, organism-based.
Data set [5] in a line: Terminal half life in rat at 2 mg/kg, iv. In kind it is ADME, organism-based. Details: dose 2 mg/kg, route intravenous. Conditions: in vivo, read-out: beta t1/2 (converted).
The nature of data set [6]: Intrinsic clearance in human liver microsomes measured up to 40 mins by HPLC-MS method. In kind it is ADME, Microsome. A digest of the protocol: as §1
Another data set addresses T2, Oxytocin receptor (Homo sapiens, UniProt P30559).
T2 sequence (P30559 whole entry): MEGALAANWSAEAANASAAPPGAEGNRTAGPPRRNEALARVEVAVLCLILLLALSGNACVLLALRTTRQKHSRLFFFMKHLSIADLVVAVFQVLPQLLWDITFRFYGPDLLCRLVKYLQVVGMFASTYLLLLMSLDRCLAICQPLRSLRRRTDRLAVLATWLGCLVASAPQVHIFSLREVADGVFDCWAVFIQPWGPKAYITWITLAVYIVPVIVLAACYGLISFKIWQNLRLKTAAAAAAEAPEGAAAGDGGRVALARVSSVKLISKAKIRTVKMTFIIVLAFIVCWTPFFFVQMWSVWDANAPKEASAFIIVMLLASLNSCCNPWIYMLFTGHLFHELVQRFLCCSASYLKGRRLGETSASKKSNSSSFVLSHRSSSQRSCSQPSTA
The data set can be described thus: Displacement of radiolabeled oxytocin from human oxytocin receptor expressed in CHO cells by scintillation counting. In kind it is cell-based. The essentials: as §2

The nature of data set [7]: Ratio of AUC in brain to plasma in rat at 10 mg/kg, ip. Type of data set: ADME, organism-based. More on the design: dose 10 mg/kg, route intraperitoneal. Conditions: brain and plasma, read-out: Ratio AUC.

Activity calls are given as the source filed them. No cut-off for these calls is given here. Some results are limits rather than exact numbers.

Sequence of Vasopressin V1a receptor (P37288 whole entry): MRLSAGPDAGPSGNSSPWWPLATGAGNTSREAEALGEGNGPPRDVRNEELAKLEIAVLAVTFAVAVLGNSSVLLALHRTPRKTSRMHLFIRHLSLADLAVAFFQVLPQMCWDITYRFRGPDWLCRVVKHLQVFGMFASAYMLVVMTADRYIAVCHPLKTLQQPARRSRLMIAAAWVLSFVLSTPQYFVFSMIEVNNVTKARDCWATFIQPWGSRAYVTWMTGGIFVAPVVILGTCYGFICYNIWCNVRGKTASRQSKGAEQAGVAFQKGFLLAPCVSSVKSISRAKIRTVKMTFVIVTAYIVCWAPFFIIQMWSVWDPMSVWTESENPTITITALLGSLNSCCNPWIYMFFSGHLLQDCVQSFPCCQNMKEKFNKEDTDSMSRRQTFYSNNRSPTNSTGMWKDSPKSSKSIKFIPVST
Sequence of Vasopressin V2 receptor (P30518 whole entry): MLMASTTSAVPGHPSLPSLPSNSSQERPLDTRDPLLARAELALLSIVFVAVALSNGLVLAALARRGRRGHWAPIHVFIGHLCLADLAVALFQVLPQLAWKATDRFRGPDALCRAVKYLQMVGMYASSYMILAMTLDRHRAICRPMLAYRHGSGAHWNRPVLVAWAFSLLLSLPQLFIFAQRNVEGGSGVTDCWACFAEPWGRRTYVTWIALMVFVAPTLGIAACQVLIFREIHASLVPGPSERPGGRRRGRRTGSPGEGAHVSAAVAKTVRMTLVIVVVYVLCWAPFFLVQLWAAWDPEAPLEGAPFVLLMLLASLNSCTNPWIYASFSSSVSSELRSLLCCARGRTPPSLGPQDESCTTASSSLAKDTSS

One may read the clearance as the rate of elimination divided by the concentration. Higher therefore signals a high capacity for elimination. In general, Ki refers to a measure of affinity in units of concentration, obtained from inhibition or displacement. Read a high Ki as weaker binding. For orientation: microsomal CLint means the rate of metabolic loss divided by the concentration. The low end stands for greater metabolic stability, the high end for faster metabolism. The term bioavailability denotes dose-corrected exposure relative to a reference, in per cent. A lower bioavailability goes with poor availability. In data set [1], `CNCc1ccc(OC)c([C@@]2(N3CCC[C@H]3c3ncco3)C(=O)N(S(=O)(=O)c3ccc(OC)cc3)c3ccc(Cl)cc32)c1` gave a clearance of 50 mL/min/kg. Further, the Ki was 3.9 nM on Vasopressin V1b receptor, 243 nM on Vasopressin V1a receptor, greater than 1000 nM on Vasopressin V2 receptor and 135 nM on Oxytocin receptor. Besides, the intrinsic clearance (microsomal CLint) came to 62 µL/min/mg in [2] and 64 µL/min/mg in data set [6]. In addition, in data set [3], the Vd worked out at 13 L/kg. In addition, in the data set with Rattus norvegicus, the result was Active. In addition, the bioavailability in data set [4] was found to be 68%. Further, in data set [5], the half-life is 3.3 h. In addition, the Kp in [7] worked out at 0.31.
